Measured values collected from several papers.
Each line is one published result; the experiments were not run side by side.
Target: Protein kinase C iota type (PRKCI, Homo sapiens, UniProt P41743)
Sequence (P41743 1-596, as in one of the studies): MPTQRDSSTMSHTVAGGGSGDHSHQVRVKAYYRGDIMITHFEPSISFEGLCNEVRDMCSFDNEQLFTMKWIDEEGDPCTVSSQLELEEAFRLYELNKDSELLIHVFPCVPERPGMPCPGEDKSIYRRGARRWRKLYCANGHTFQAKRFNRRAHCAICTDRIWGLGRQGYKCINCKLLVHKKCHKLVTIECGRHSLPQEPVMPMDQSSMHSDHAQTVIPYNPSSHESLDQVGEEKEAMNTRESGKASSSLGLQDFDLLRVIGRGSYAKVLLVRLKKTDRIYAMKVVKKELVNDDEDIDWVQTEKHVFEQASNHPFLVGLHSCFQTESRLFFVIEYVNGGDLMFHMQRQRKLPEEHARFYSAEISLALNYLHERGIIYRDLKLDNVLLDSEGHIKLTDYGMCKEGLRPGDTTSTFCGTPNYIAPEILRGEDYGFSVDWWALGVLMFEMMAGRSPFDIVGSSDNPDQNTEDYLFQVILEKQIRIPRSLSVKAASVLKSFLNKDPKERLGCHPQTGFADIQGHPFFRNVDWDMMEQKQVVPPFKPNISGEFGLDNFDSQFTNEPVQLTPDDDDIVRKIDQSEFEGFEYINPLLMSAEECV

| SMILES | effect on | mode | technique | tested at | endpoint | value |
| --- | --- | --- | --- | --- | --- | --- |
| CC(C)(C)c1cc(C=C(C#N)C#N)cc(Br)c1O | enzyme activity | inhibitor | – | 0.5 µM | remaining activity | 100% |
| COc1cc(Nc2ncc(F)c(Nc3ccc4c(n3)NC(=O)C(C)(C)O4)n2)cc(OC)c1OC | binding | – | – | 10 µM | inhibition | 35% |
| O=c1[nH]c2ccccc2n1C1CCN(Cc2ccc(-c3[nH]c4cc5ncnc5cc4nc3-c3ccccc3)cc2)CC1 | cell-free assay | – | – | 0.5 µM | remaining signal | 97% |
| Cn1cc(-c2cccc(N3CCc4c(sc5c4CC(C)(C)C5)C3=O)c2CO)cc(Nc2ccncn2)c1=O | enzyme activity | inhibitor | – | 1 µM | inhibition | 6% |
| COCc1c(-c2cc3cc(C)cc(OC)c3s2)c2c(N)ncnn2c1CN1CCNC(=O)C1 | cell-free assay | – | competition with immobilised ligand | 1 µM | inhibition | 80% |
| COc1ncccc1-c1cnn2ccc(N3CCN(C(=O)OC(C)C)CC3)nc12 | binding | – | competition with immobilised ligand | 1 µM | remaining binding | 90% |
| Cn1cc(-c2cc(F)cc(N3CCn4c(cc5c4CCCC5)C3=O)c2CO)cc(Nc2ccc(N3CCN(C4COC4)CC3)cn2)c1=O | enzyme activity | inhibitor | – | 0.1 µM | inhibition | -3% |
| Cn1cncc1[C@](O)(COc1ccc(C#N)cc1-c1ccc(OC(F)(F)F)cc1)c1ccc(C#N)cc1 | cell-free assay | – | competition with immobilised ligand | 1 µM | remaining binding | 100% |
